According to ChEMBL document CHEMBL3751702, “Comprehensive Analysis of Structure-Activity Relationships of α-Ketoheterocycles as sn-1-Diacylglycerol Lipase α Inhibitors” (J Med Chem, 2015):

Target: T1, Diacylglycerol lipase-alpha (Homo sapiens, UniProt Q9Y4D2)
T1 sequence (Q9Y4D2 whole entry): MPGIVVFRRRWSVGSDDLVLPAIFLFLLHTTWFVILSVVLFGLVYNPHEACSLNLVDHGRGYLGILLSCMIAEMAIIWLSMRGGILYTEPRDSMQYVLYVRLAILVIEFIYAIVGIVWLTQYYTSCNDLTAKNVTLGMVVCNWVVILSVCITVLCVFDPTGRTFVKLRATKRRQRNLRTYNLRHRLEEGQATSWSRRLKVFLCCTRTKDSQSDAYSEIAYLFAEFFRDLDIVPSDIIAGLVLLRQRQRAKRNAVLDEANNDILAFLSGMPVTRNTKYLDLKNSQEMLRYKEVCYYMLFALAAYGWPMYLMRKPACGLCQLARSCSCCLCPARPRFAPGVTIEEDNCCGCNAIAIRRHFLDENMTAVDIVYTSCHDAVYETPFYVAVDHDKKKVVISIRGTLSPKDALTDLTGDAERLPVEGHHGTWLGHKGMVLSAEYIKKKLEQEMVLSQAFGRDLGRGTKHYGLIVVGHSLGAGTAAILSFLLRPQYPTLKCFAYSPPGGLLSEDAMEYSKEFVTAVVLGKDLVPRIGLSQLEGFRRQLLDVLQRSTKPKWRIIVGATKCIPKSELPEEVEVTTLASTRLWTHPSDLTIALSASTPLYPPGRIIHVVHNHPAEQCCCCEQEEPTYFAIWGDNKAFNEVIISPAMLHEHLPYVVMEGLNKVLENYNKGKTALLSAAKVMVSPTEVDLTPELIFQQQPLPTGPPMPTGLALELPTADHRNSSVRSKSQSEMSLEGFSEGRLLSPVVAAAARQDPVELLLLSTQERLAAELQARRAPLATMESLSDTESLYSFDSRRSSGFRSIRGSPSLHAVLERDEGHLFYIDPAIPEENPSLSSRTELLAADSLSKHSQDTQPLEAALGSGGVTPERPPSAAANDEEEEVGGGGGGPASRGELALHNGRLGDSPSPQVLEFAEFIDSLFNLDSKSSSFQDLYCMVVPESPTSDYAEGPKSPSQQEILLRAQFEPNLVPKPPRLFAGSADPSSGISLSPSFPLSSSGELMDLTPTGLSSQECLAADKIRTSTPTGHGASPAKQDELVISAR
Test: Inhibition of full-length human DAGLalpha expressed in HEK293T cell membranes using para-nitrophenylbutyrate by colorimetric assay
Format: cell-based, HEK-293T
In short: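 Membranes from HEK293T cells transiently transfected with full-length human DAGL-α (pcDNA3.1; PEI transfection, harvested at 72 h), diluted to 0.05 μg/μL final protein in 50 mM HEPES pH 7.2. Screen at 10 μM in duplicate; dose response by 10-fold serial dilution.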

IC50 [µM] | pIC50 (hek-293t) | SMILES
> 10 | – | O=C(CCCCCCc1ccccc1)c1ncc(C(F)(F)F)o1
> 10 | – | O=C(CCCCCc1ccccc1)c1nc2ncccc2s1
> 10 | – | O=C(CCCCCCc1ccccc1)c1nnc(-c2ccccc2)s1
> 10 | – | O=C(CCCCCCc1ccccc1)c1nnc(-c2ccncc2)o1
2.75 | – | O=C(CCCCCCc1ccccc1)c1nc(-c2ccccn2)no1
> 10 | – | O=C(O)c1cccc(-c2noc(C(=O)CCCCCCc3ccccc3)n2)n1
> 10 | – | O=C(CCCCCCc1ccccc1)c1nnc(-c2ccccn2)s1
> 10 | – | O=C(CCCCCc1ccccc1)c1nc2cccc(Br)c2o1
> 10 | – | O=C(CCCCCc1ccccc1)c1nc2cccc(F)c2o1
> 10 | – | O=C(CCCCCCc1ccccc1)c1nnc(-c2cccs2)s1
> 10 | – | O=C(CCCCCCc1ccccc1)c1nc(-c2cccc(I)n2)no1
> 10 | – | CNC(=O)c1cnc(C(=O)CCCCCCc2ccccc2)o1
> 10 | – | O=C(CCCCCCc1ccccc1)c1ccc(-c2ccco2)nn1
> 10 | – | Cc1ccc(-c2cnc(C(=O)CCCCCCc3ccccc3)o2)nc1
> 10 | – | O=C(CCCCCCc1ccccc1)c1nc(-c2ccccn2)co1
> 10 | < 5 | O=C(CCCCCCc1ccccc1)c1nnn[nH]1
2.4 | – | O=C(CCCCCCc1ccccc1)c1nc(Cl)co1
1.41 | – | O=C(CCCCCc1ccccc1)c1nc2cc(F)ccc2o1
8.71 | – | O=C(CCCCCCc1ccccc1)c1nc(-c2ccccc2)co1
0.891 | – | O=C(CCCCCc1ccccc1)c1nc2cc([N+](=O)[O-])ccc2o1
> 10 | – | COc1coc(C(=O)CCCCCCc2ccccc2)n1
> 10 | – | O=C(CCCCCCc1ccccc1)c1nnn(-c2ccco2)n1
> 10 | – | COc1ccc(-c2cnc(C(=O)CCCCCCc3ccccc3)o2)nc1
> 10 | – | O=C(CCCCCCc1ccccc1)c1ncc(Cl)o1
> 10 | – | O=C(CCCCCCc1ccccc1)c1nnc(-c2ccccn2)o1
> 10 | – | O=C(CCCCCCc1ccccc1)c1ncc(-c2ccc(F)cc2)o1

IC50 [µM] | pIC50 (hek-293t) | SMILES
2.34 | – | O=C(CCCCCCc1ccccc1)c1nc(I)co1
> 10 | – | O=C(CCCCCCc1ccccc1)c1nnc(-c2ccco2)[nH]1
> 10 | – | O=C(CCCCCCc1ccccc1)c1nc(Br)co1
> 10 | – | O=C(CCCCCCc1ccccc1)c1noc(-c2ccccn2)n1
> 10 | – | O=C(CCCCCCc1ccccc1)c1ncc(-c2ccco2)s1
> 10 | – | CNC(=O)c1coc(C(=O)CCCCCCc2ccccc2)n1
0.0646 | – | CCCCCCCCCCCCCCCC(=O)c1nc2ncccc2o1
0.00363 | – | O=C(CCCCCCCCc1ccccc1)c1nc2ncccc2o1
> 10 | – | COc1ccc(-c2cnc(C(=O)CCCCCCc3ccccc3)o2)cc1
> 10 | – | O=C(CCCCCCc1ccccc1)c1ncco1
> 10 | – | O=C(CCCCCCc1ccccc1)c1cccnn1
2.04 | – | O=C(CCCCCCc1ccccc1)c1nc(-c2cccc(Br)n2)no1
> 10 | – | O=C(CCCCCCc1ccccc1)c1ncc(-c2cccc(F)c2)o1
0.389 | – | CS(=O)(=O)c1coc(C(=O)CCCCCCc2ccccc2)n1
> 10 | – | O=C(CCCCCCc1ccccc1)c1nnc(-c2ccccn2)[nH]1
> 10 | – | Cn1nnc(C(=O)CCCCCCc2ccccc2)n1
0.123 | – | CC(=O)c1coc(C(=O)CCCCCCc2ccccc2)n1
2.4 | – | CCCCC/C=C\C/C=C\C/C=C\C/C=C\CCCC(=O)c1nc2ncccc2o1
1.82 | – | O=C(CCCCCCc1ccccc1)c1ncc(C(=O)C(F)(F)F)o1
> 10 | – | O=C(CCCCCCc1ccccc1)c1nnn(-c2ccccn2)n1
> 10 | – | COC(=O)c1nnc(C(=O)CCCCCCc2ccccc2)[nH]1
> 10 | – | O=C(CCCCCCc1ccccc1)c1ncc(-c2ccccc2)o1
> 10 | – | CSc1cnc(C(=O)CCCCCCc2ccccc2)o1
> 10 | – | O=C(CCCCCCc1ccccc1)c1noc(-c2cccs2)n1
> 10 | – | O=C(CCCCCCc1ccccc1)c1ncc(-c2ccc(C(F)(F)F)cn2)o1
> 10 | – | O=C(CCCCCCc1ccccc1)c1nncs1
